# The list is not random: actives were taken first. Their share in the collection is about 0.81%.
# L929 necroptosis: blocks zVAD induced death of L929 cells; AID 1377; 0.38% of 220,000 active; viability rescue, % at 10 µM; L929 zVAD necroptosis rescue, ATP luminescence, 24 h; with zVAD 60 µM;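 active = activation, scaled between plate controls, above about 75%, limit read from the data; inactive = activation under that limit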;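 also: 0% = zVAD with DMSO and 100% = DMSO alone without zVAD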
# SDO1 yeast rescue: sdo1-depleted yeast growth rescue. AID 817. z-score at 10 µM. 0.21% of 140,000 active. S. cerevisiae sdo1-depleted JHY4D growth rescue, OD600 30 h; stronger effect = higher value; pdr5 snq2 efflux-pump mutant strain;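 active = z-score above 3 at both the 24 hr and the 30 hr optical density reads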;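 also: z-score against mean and SD of all compound wells on the same plate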
# TNF death inh: inhibitors of TNF-alpha induced necroptosis in Jurkat FADD-/- cells | Jurkat FADD-/- TNF necroptosis rescue, ATP luminescence, 24 h; 0 = TNF only, 100 = no-TNF cells | 0.068% of 220,000 active | activation (protection from cell death), % at 10 µM | AID 463075;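 active = activation, meaning protection from cell death, of at least 50% relative to plate controls; inactive = activation below 50%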;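 also: necroptosis triggered by 40 ng/mL TNF-alpha added together with compound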
# TNAP act hi DEA: TNAP (human) activation, high acceptor; activation factor at 20 µM; 200,000 tested, under 10 active; P05186; AID 1136; purified TNAP, CDP-star luminescence, 1 M DEA, 30 min; stronger effect = higher value; 0 = EDTA background, 1 = DMSO-only activity;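 active = activation factor at least 2 at 20 µM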
# Target sequence (P05186 whole entry, looked up): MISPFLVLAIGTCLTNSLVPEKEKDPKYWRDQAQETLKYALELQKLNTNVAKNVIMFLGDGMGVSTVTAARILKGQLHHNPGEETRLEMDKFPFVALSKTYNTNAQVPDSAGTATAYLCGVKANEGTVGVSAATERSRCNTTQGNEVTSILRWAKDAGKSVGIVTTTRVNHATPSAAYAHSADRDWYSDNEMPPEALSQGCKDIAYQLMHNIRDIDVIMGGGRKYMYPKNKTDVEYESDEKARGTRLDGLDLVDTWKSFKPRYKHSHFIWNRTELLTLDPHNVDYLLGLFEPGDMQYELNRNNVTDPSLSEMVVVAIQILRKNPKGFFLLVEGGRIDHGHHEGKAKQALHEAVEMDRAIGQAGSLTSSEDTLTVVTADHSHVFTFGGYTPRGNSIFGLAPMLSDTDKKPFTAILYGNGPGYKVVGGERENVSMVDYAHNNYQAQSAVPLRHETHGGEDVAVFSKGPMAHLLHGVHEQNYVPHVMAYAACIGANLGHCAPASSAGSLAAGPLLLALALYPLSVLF
#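 Dosing: 20 µM single point. System: human TNAP. Amount: TNAP 1/800 final. Incubation: 30 min, room temperature. Read-out: TNAP activation factor scaled between EDTA and DMSO control wells. Signal: luminescence from CDP-star hydrolysis. Medium: 1 M DEA, pH 9.8, Mg2+, Zn2+. Control set: EDTA negative control, DMSO positive control.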
# TNAP inh noacc: inhibitors of human TNAP without phosphate acceptor; P05186; purified TNAP, CDP-star luminescence, 30 min; inhibition, % at 20 µM; 0.26% of 200,000 active;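 active = tissue-nonspecific alkaline phosphatase inhibition above about 50% at 20 µM in the single-dose screen, limit read from the data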;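 also: 0% = DMSO negative control and 100% = EDTA positive control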
# TNAP inh hi DEA: blocks human TNAP under high phosphate acceptor concentration | P05186 | inhibition, % at 20 µM | purified TNAP, CDP-star luminescence, 1 M DEA | AID 1135 | 0.03% of 200,000 active;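 active = over 50% inhibition of tissue-nonspecific alkaline phosphatase at 20 µM in the single-dose screen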;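 also: plate controls were DMSO wells for no effect and EDTA-quenched wells as full inhibition for full effect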
# SDO1 rescue DR: confirmation of growth rescue in SDO1-depleted yeast, bone marrow failure | shares compounds with SDO1 yeast rescue | S. cerevisiae JHY4D (SDO1-depleted) growth rescue, OD600, 30 h; stronger effect = higher value; efflux-deficient strain, SNQ2 and PDR5 mutated | OD recovery (concentration not given with the values) | 44% of 440 active;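 active = yeast growth recovered at 30 hours, either rising with dose fitted slope above 0.001 or with average optical density gain above 0.07, some results past the limit were not filed as active; inactive = growth falling with dose or no effect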;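 also: gain in OD600 from 0 h to 30 h averaged across all seven doses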
# * = called active by the depositor; / = not tested or not shown.
SMILES,L929 necroptosis,SDO1 yeast rescue,TNF death inh,TNAP act hi DEA,TNAP inh noacc,TNAP inh hi DEA,SDO1 rescue DR
O=C(O)c1cc(-c2ccccc2)n[nH]1,1,1.1,0,1,86*,2,/
COC(=O)Cn1cc(/C=N/NC(=O)c2ccc(C#N)cc2F)c2ccccc21,0,4*,0,1.1,-5,-5,0.069
O=C(NCCc1ccccc1)c1ccnc(/C=N/O)c1,0,8*,-1,1,3,-1,0.029
CCOc1cc(C#N)c(NC(=O)c2cccnc2Cl)cc1OCC,0,0.98,-2,1,-15,0,/
Cc1ccc(-n2nnnc2SCC(=O)Nc2nc(-c3ccc(F)cc3)cs2)cc1C,0,0.64,-2,1,10,3,0.029
CCc1cc(=O)oc2cc(OC(C)C(=O)O)c(Cl)cc12 (stereo unspecified),2,3.1*,1,1.1,-13,-8,0.092*
COc1cc(/C=N/NC(=S)N/N=C/c2cc(OC)c(OC)c(OC)c2)cc(OC)c1OC,0,3*,1,1,-15,-2,0.03
Cc1cccc(-n2cnc3cc([N+](=O)[O-])ccc32)c1,20,0.24,2,1,-5,3,/
COc1ccc(C2C(C(=O)N3CCOCC3)=C(C)NC3=C2C(=O)CC(C)(C)C3)c(OC)c1 (stereo unspecified),0,8.2*,-4,1.1,-10,-5,0.059
CCOC(=O)c1cccnc1SCC(=O)NC(C)CC (stereo unspecified),0,2,1,1,-12,0,0.09*
O=C(NC1(C(F)(F)F)C(=O)Nc2c1c(=O)[nH]c(=O)n2-c1ccccc1)c1ccncc1 (stereo unspecified),0,/,0,/,/,/,/
COc1ccc(-n2c(C)cc(SC)c(C(C)=O)c2=S)cc1,0,0.38,0,1,-3,4,/
CC(C)CCNCC1OCc2ccccc2CO1,1,0.81,4,1,3,-2,/
Cc1ccc(C2=Nc3ccccc3SC(c3cccc([N+](=O)[O-])c3)C2)cc1 (stereo unspecified),1,/,-8,/,/,/,/
CCn1c(O)c(N=NC2=NC(=O)CS2)c2ccccc21,0,16*,-4,0.9,6,8,0.079
CC(C)OCCCNC(=O)NC12CC3CC(CC(C3)C1)C2,0,9.4*,1,1,-8,-4,0.079*
O=C(CCC(=O)Nc1ccccc1Cl)N/N=C1\CCCc2ccccc21,0,13*,1,1.1,-9,-6,0.083*
CSc1nsc(SC)c1C(=O)N1CCN(S(=O)(=O)c2ccc(C)cc2)C1C(C)C (stereo unspecified),-1,-1,-2,1,0,-1,/
CC(C(=O)N1CCOCCOCCOCCOCCOCC1)N1C(=O)c2ccccc2C1=O (stereo unspecified),2,/,0,1,9,-2,/
CSc1nsc(SC)c1C(=O)N1CCN(S(=O)(=O)c2ccc(C)cc2)C1C (stereo unspecified),0,3.9*,1,1,-12,-2,0.053
O=C(COC(=O)c1ccc2ccccc2c1O)NCC(F)(F)F,2,/,2,/,/,/,/
NNc1nc2sc3c(c2c(=O)n1Cc1ccccc1)CCC3,3,/,90*,/,/,/,/
CCc1ccc(S(=O)(=O)NCCc2csc(-c3cccnc3)n2)s1,0,4.4*,-1,1,-6,-2,0.052
CC(/C=N/NC(=O)c1cc(-c2cccn2C)n[nH]1)=C\c1ccccc1,2,/,2,/,/,/,/
COc1ccc(C(C2C(=O)CC(C)(C)CC2=O)C2C(=O)CC(C)(C)CC2=O)cc1COCC(F)(F)F,1,14*,1,1,2,3,0.082*
SMILES,L929 necroptosis,SDO1 yeast rescue,TNF death inh,TNAP act hi DEA,TNAP inh noacc,TNAP inh hi DEA,SDO1 rescue DR
O=c1cc(CN2CCN(S(=O)(=O)c3ccccc3[N+](=O)[O-])CC2)nc2sccn12,1,/,0,1,-8,-4,/
CC(=O)OC(C(=O)NC1CCCCC1)c1ccc(Cl)c(Cl)c1 (stereo unspecified),3,/,70*,1,-8,-1,/
O=C(COc1ncnc2ccccc12)Nc1ccc(S(=O)(=O)N2CCOCC2)cc1,-1,/,0,/,/,/,/
O=C(NCc1ccccc1)c1cccc(Br)n1,2,15*,1,1,-4,-2,0.063
Cc1nn2c(=O)cc(COC(=O)c3ccc(S(=O)(=O)N4CCCCC4)cc3)nc2s1,0,-0.31,0,1,-9,-2,/
COc1ccc(-c2ccnc(-c3ccc(O)cc3)n2)cc1,0,/,-8,1.1,-7,-7,/
O=C(NCCn1ccc2ccccc21)c1cccc([N+](=O)[O-])c1,0,/,0,0.9,-6,5,/
CCOc1ccc(C2C3=C(CCCC3=O)Nc3nc(C(F)(F)F)nn32)cc1OC (stereo unspecified),1,1.9,-4,1,-7,-1,/
COc1ccc(S(=O)(=O)n2nc(C)cc2C)c(C)c1C,-1,-0.75,-2,1,-1,-3,/
Cn1cc([N+](=O)[O-])c(C(=O)NCc2ccccc2)n1,0,/,1,/,/,/,/
CCc1ccc(S(=O)(=O)NCCc2csc(-c3ccccc3)n2)s1,-1,4.3*,-3,1.1,-12,-5,0.068
COc1cccc(CN2C(=O)c3cccc(N)c3C2=O)c1,0,-0.98,0,1.1,-21,-5,/
CCCCCCCCNC(=O)c1cnccn1,1,9.4*,1,1,-8,-3,0.053
CCS(=O)(=O)NCCc1csc(-c2cccnc2)n1,0,0.24,0,1,-12,-2,/
Cc1ccc2[nH]c(=O)c(NC(N)=S)nc2c1,1,0.62,-4,1,-1,4,/
CSc1ccc(CNCCCN(C)C)cc1,2,0.48,1,0.9,-3,6,/
O=C1CCCc2c1[nH]c1ccccc21,0,0.68,0,1,-8,-1,/
COc1cccc(CC2CC(=O)N(CCc3ccc4c(c3)OCO4)C2=O)c1 (stereo unspecified),0,5.3*,0,1,-7,1,0.088*
O=C(CSc1nnnn1-c1ccccc1)Nc1nc(-c2ccccc2)ns1,0,2,1,1,-9,-4,0.071*
Cc1[nH]n(-c2c(Cl)cc(Cl)cc2Cl)c(=O)c1C=Nc1ccc(S(=O)(=O)N2CCOCC2)cc1,0,0.7,1,1,-3,0,/

# Screening results (PubChem)
